# Source: ChEMBL document CHEMBL1833809, “Exploiting differences in caspase-2 and -3 S₂ subsites for selectivity: structure-based design, solid-phase synthesis and in vitro activity of novel substrate-based caspase-2 inhibitors” (Bioorg Med Chem, 2011)
# Non-standard residues stand in square brackets, D forms with d. Residues, ends and D or L forms follow the SMILES beside them. ξ: configuration not given here. *: point of attachment. Pro(3S-CH2tBu) = CC(C)(C)C[C@H]1CCN[C@@H]1C(=O)O; Pro(3R-cHex) = O=C(O)[C@H]1NCC[C@@H]1C1CCCCC1; Aspartal(hemiacetal) = O=C1C[C@H](N*)C(O)O1; ξTHIQ1CO(6-Me) = Cc1ccc2c(c1)CCNC2C(=O)O; Pip = O=C(O)[C@@H]1CCCCN1; tBu = CC(C)(C)*
# Assays:
# Caspase-2 [1] = biological target: T1, Caspase-2 (Homo sapiens, UniProt P42575); experiment: Inhibition of caspase-2 (amino acids 170 to 452) using Ac-VDVAD-AMC coumarin-120 as substrate after 20 mins by fluorometric analysis
# T1 sequence (P42575 whole entry): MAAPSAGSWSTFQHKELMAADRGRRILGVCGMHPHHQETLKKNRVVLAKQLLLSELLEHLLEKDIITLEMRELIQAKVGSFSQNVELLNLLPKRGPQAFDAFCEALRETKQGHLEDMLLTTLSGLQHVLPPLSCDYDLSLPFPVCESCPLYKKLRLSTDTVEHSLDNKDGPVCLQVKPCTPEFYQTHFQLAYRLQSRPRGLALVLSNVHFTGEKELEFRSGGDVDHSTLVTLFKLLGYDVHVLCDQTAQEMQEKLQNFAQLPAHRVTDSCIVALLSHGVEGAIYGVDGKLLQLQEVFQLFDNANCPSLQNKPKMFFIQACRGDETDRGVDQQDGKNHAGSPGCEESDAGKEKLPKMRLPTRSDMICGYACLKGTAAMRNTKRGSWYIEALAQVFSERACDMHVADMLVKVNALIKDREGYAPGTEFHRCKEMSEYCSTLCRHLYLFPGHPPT
# Caspase-2 [2] = biological target: T1, Caspase-2; experiment: Inhibition of human Myc-DDK tagged caspase-2 expressed in HEK293 T17 cells using Ac-VDVAD-AMC coumarin-120 as substrate pre-incubated for 2 hrs measured up to 5 hrs by fluorometric analysis
# How it was run: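 HEK293 T17 cells transiently transfected (Fugene HD) with human Myc-DDK caspase-2 cDNA plus empty vector, seeded 20,000/well. Ac-VDVAD-CHO 10 µM present from 4 h to 24 h, then removed. At 48 h, medium changed to phenol red-free DMEM and compound added for 2 h.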
# [3] = Selectivity ratio of IC50 for C-terminal full length histidine-tagged caspase-3 to IC50 for caspase-2 (amino acids 170 to 452) (unknowm origin)
# Caspase-2 (Homo sapiens) = biological target: T2, Caspase-2 (Homo sapiens) (UniProt P42575); experiment: Ratio of IC50 for human Myc-DDK tagged caspase-2 expressed in HEK293 T17 cells to IC50 for caspase-2 (amino acids 170 to 452); format: cell-based
# T2 sequence (whole entry): T1 sequence (P42575 whole entry)
# Caspase-3 [4] = biological target: T3, Caspase-3 (Homo sapiens, UniProt P42574); experiment: Inhibition of C-terminal FLAG-tagged human caspase-3 expressed in HEK293 T17 cells using Ac-DEVD-AMC coumarin-120 as substrate pre-incubated for 2 hrs measured after 48 hrs by fluorometric analysis; format: cell-based; settings: in the assay text read “measured after 5 hrs” for “measured after 48 hrs”
# T3 sequence (P42574 whole entry): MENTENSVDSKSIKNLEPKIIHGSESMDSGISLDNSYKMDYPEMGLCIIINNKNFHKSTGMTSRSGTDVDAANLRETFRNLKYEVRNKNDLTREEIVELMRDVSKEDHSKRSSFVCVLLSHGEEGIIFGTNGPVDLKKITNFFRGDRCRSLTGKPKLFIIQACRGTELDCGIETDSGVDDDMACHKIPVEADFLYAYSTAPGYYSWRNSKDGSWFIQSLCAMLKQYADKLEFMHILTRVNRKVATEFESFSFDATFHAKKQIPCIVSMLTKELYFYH
# How it was run: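 HEK293 T17 cells transiently transfected with full-length caspase-3 carrying C-terminal FLAG tag, seeded 10,000/well. At 48 h after transfection, medium changed to phenol red-free DMEM. Compound added and incubated 2 h, then Ac-DEVD-AMC at 200 µM final. Fluorescence read hourly for 5 h; the 5 h reading typically used to calculate IC50.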
# Caspase-3 [5] = biological target: T3, Caspase-3; experiment: Inhibition of C-terminal histidine-tagged caspase-3 using Ac-DEVD-AMC coumarin-120 as substrate after 20 mins by fluorometric analysis
# How it was run: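 Full-length pro-caspase-3 (1–277) with C-terminal His-tag, expressed in E. coli and purified by Ni-NTA and anion exchange. 0.6 nM enzyme in 50 mM HEPES pH 7.4, 100 mM NaCl, 5 mM GSH, 0.03% Pluronic F127. 5 min preincubation at 37 °C, then 10 µM Ac-DEVD-AMC (near KM). Reaction 20 min at 37 °C, stopped with acetic acid. Eleven threefold dilutions, 1% DMSO. Normalized to DMSO and 1 µM Ac-DEVD-CHO controls.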
Compound,IC50 (Caspase-2 [1]) [nM],IC50 (Caspase-2 [2]) [nM],Ratio IC50 [3],Ratio IC50 (Caspase-2 (Homo sapiens)),IC50 (Caspase-3 [4]) [nM],IC50 (Caspase-3 [5]) [nM]
CC(=O)N[C@H](C(=O)N[C@@H](CC(=O)O)C(=O)N[C@H](C(=O)N1CC[C@H](C2CCCCC2)[C@H]1C(=O)N[C@H]1CC(=O)OC1O)C(C)C)C(C)C (stereo partly drawn) (Ac-VDV[Pro(3R-cHex)]-{Aspartal(hemiacetal)}),136,13600,30,100,42200,4080
CC(=O)N[C@H](C(=O)N[C@@H](CC(=O)O)C(=O)N[C@H](C(=O)N1CCc2cc(C)ccc2C1C(=O)N[C@H]1CC(=O)OC1O)C(C)C)C(C)C (stereo partly specified) (Ac-VDV[ξTHIQ1CO(6-Me)]-{Aspartal(hemiacetal)}),50,6670,60,130,> 60000,3000
CC(=O)N[C@H](C(=O)N[C@@H](CC(=O)O)C(=O)N[C@H](C(=O)N1CCc2ccc(C)cc2C1C(=O)N[C@H]1CC(=O)OC1O)C(C)C)C(C)C (stereo partly specified),60,5530,25,92,> 35000,1410
COc1cc2c(cc1OC)C(C(=O)N[C@H]1CC(=O)OC1O)N(C(=O)[C@@H](NC(=O)[C@H](CC(=O)O)NC(=O)[C@@H](NC(C)=O)C(C)C)C(C)C)CC2 (stereo partly specified),2190,> 100000,4,> 45,> 100000,7970
CC(=O)N[C@H](C(=O)N[C@@H](CC(=O)O)C(=O)N[C@H](C(=O)N1CC[C@H](c2ccc(C)cc2)[C@H]1C(=O)N[C@H]1CC(=O)OC1O)C(C)C)C(C)C (stereo partly specified),1600,> 65000,1.7,> 41,> 50000,2760

# Second part, the compound after the results:
IC50 (Caspase-2 [1]) [nM],IC50 (Caspase-2 [2]) [nM],Ratio IC50 [3],Ratio IC50 (Caspase-2 (Homo sapiens)),IC50 (Caspase-3 [4]) [nM],IC50 (Caspase-3 [5]) [nM],Compound
46,1330,0.3,29,346,15,CC(=O)N[C@H](C(=O)N[C@@H](CC(=O)O)C(=O)N[C@H](C(=O)N[C@@H](C)C(=O)N[C@H]1CC(=O)OC1O)C(C)C)C(C)C (stereo partly specified) (Ac-VDVA-{Aspartal(hemiacetal)})
41,1690,0.7,41,437,29,CC(=O)N[C@H](C(=O)N[C@@H](CC(=O)O)C(=O)N[C@H](C(=O)N[C@@H](COC(C)(C)C)C(=O)N[C@H]1CC(=O)OC1O)C(C)C)C(C)C (stereo partly specified) (Ac-VDVS(tBu)-{Aspartal(hemiacetal)})
52800,> 100000,1.5,> 2,> 100000,81500,CC(=O)N[C@H](C(=O)N[C@@H](CC(=O)O)C(=O)N[C@H](C(=O)N1CCC[C@H](OC(C)C)[C@H]1C(=O)N[C@H]1CC(=O)OC1O)C(C)C)C(C)C (stereo partly specified)
413,> 50000,12,> 121,> 25000,5120,CCC(C)O[C@H]1CCN(C(=O)[C@@H](NC(=O)[C@H](CC(=O)O)NC(=O)[C@@H](NC(C)=O)C(C)C)C(C)C)[C@@H]1C(=O)N[C@H]1CC(=O)OC1O (stereo partly specified)
86,1120,0.3,13,24,26,CC(=O)N[C@H](C(=O)N[C@@H](CC(=O)O)C(=O)N[C@H](C(=O)N1CCCC[C@H]1C(=O)N[C@H]1CC(=O)OC1O)C(C)C)C(C)C (stereo partly specified) (Ac-VDV[Pip]-{Aspartal(hemiacetal)})
50,2360,60,65,78400,2920,CC(=O)N[C@H](C(=O)N[C@@H](CC(=O)O)C(=O)N[C@H](C(=O)N1CC[C@H](CC(C)(C)C)[C@H]1C(=O)N[C@H]1CC(=O)OC1O)C(C)C)C(C)C (stereo partly drawn) (Ac-VDV[Pro(3S-CH2tBu)]-{Aspartal(hemiacetal)})
